{"data": "Experimental data of several laboratories", "target": "Platelet-derived growth factor receptor beta (PDGFRB, Homo sapiens, UniProt P09619)", "note": "Compare with care: the assays were run in different laboratories."}
{"SMILES": "CC(C)c1ccc(NC(=O)c2cccs2)c(-c2nc3ccccc3[nH]c2=O)c1", "effect on": "enzyme activity", "action": "inhibitor", "tested at": "1 µM", "measurement": "activity vs control", "result": "105%"}
{"SMILES": "O=c1c2ccccc2[nH]c(=S)n1CCN1CCC(=C(c2ccc(F)cc2)c2ccc(F)cc2)CC1", "effect on": "enzyme activity", "action": "inhibitor", "tested at": "0.5 µM", "measurement": "remaining activity", "result": "112%"}
{"SMILES": "Fc1cccc(-n2cnc3c(NCc4nc5c(F)c(F)ccc5[nH]4)nc(N4CCOCC4)nc32)c1", "effect on": "binding", "method": "competition with immobilised ligand", "tested at": "10 µM", "measurement": "binding vs control", "result": "91%"}
{"SMILES": "CCN(CC)CCNC(=O)c1c(C)[nH]c(/C=C2\\C(=O)Nc3ccc(F)cc32)c1C", "effect on": "cell-free assay", "tested at": "0.5 µM", "measurement": "remaining signal", "result": "17.6%"}
{"SMILES": "Cc1[nH]c(/C=C2\\C(=O)Nc3ccc(F)cc32)c(C)c1C(=O)N[C@H]1CCN(C(=O)N(C)C)C1", "effect on": "enzyme activity", "action": "inhibitor", "tested at": "0.1 µM", "measurement": "remaining activity", "result": "97%"}
{"SMILES": "CCCS(=O)(=O)Nc1ccc(F)c(C(=O)c2c[nH]c3ncc(-c4ccc(Cl)cc4)cc23)c1F", "effect on": "enzyme activity", "action": "inhibitor", "tested at": "1 µM", "measurement": "inhibition", "result": "< 20%"}
{"SMILES": "Cc1noc([C@H]2C[C@@H](c3ccc(C(F)(F)F)cc3)CN(C(=O)N3CCS(=O)(=O)C3)C2)n1", "effect on": "cell-free assay", "method": "competition with immobilised ligand", "tested at": "1 µM", "measurement": "remaining binding", "result": "100%"}
{"SMILES": "N#CCCc1ccc2c(c1)-c1[nH]c3ccc([N+](=O)[O-])cc3c1CC(=O)N2", "effect on": "cell-free assay", "tested at": "0.5 µM", "measurement": "remaining signal", "result": "83.9%"}
{"SMILES": "Cc1cnc(NC2CCOCC2)nc1-n1cnc(C(=O)NC(CN)c2cc(F)cc(Cl)c2)c1 (centres unmarked)", "effect on": "enzyme activity", "action": "inhibitor", "method": "radiometric", "tested at": "1 µM", "measurement": "remaining activity", "result": "92%"}
{"SMILES": "Cc1ccc(Nc2nccc(N(C)c3ccc4c(C)n(C)nc4c3)n2)cc1S(N)(=O)=O", "effect on": "enzyme activity", "action": "inhibitor", "tested at": "10 µM", "measurement": "inhibition", "result": "97%"}
{"SMILES": "CCCOc1ccc(OC)c(F)c1C(=O)c1ccc(C(=O)N[C@@H]2CNC[C@H]2NC(=O)c2ccc3[nH]ncc3c2)cc1", "effect on": "enzyme activity", "action": "inhibitor", "tested at": "10 µM", "measurement": "remaining activity", "result": "74%"}
{"SMILES": "NS(=O)(=O)c1cc(NC(=O)Cc2ccccc2)ccc1Oc1cccc(Cl)c1", "effect on": "cell-free assay", "method": "competition with immobilised ligand", "tested at": "1 µM", "measurement": "remaining binding", "result": "76%"}
{"SMILES": "O=c1cc(-c2cccc3c2Sc2ccccc2S3)oc(N2CCOCC2)c1", "effect on": "enzyme activity", "action": "inhibitor", "tested at": "0.5 µM", "measurement": "remaining activity", "result": "102%"}
{"SMILES": "COc1cc2nccc(Oc3ccc(NC(=O)c4c5n(n(-c6ccc(F)cc6)c4=O)CCCC5)cc3)c2cc1OC", "effect on": "enzyme activity", "action": "inhibitor", "tested at": "0.1 µM", "measurement": "inhibition", "result": "6%"}
{"SMILES": "CC(C)(O)c1cncc(-c2nc3ccc(F)cc3n2C2CC2)c1", "effect on": "cell-free assay", "method": "competition with immobilised ligand", "tested at": "1 µM", "measurement": "remaining binding", "result": "100%"}
{"SMILES": "COc1cc2ncnc(Nc3ccc(Oc4ccccc4)c(C)c3C)c2cc1OC", "effect on": "enzyme activity", "action": "inhibitor", "tested at": "1 µM", "measurement": "inhibition", "result": "6%"}
{"SMILES": "O=C(NCCCC1CCCCC1)c1ccc(CNC(=O)c2cnn(-c3ccccc3)c2C(F)(F)F)cc1", "effect on": "cell-free assay", "method": "competition with immobilised ligand", "tested at": "0.1 µM", "measurement": "remaining binding", "result": "100%"}
{"SMILES": "COc1cc2c(cc1OC)-c1[nH]nc(Nc3cccc(F)c3)c1C2", "effect on": "cell-free assay", "tested at": "0.5 µM", "measurement": "remaining signal", "result": "45.3%"}
{"SMILES": "Cn1cc(Cl)c2c(Oc3c(F)cc(Nc4cc(Cl)nc(N)n4)cc3F)ccnc21", "effect on": "cell-free assay", "method": "competition with immobilised ligand", "tested at": "0.1 µM", "measurement": "remaining binding", "result": "96%"}
{"SMILES": "CC(C)(O)[C@H]1CC[C@H](Nc2ccc3ncc(-c4cccc(C(F)(F)F)c4)n3n2)CC1", "effect on": "enzyme activity", "action": "inhibitor", "tested at": "1 µM", "measurement": "remaining activity", "result": "81%"}
